Test: Toxicity liver stage against HepG2, at 10uM
Format: cell-based
Design: test concentration 10 uM, cell line HepG2-A16-CD81EGFP
Settings: human, HepG2-A16-CD81EGFP cells; read-out: INHIBITION
How it was run: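 Uninfected HepG2-A16-CD81EGFP cells, 3 × 10^3 per well, 1536-well, plated on prespotted compound at 10 μM final, parasite-free screening media added to match infected plates; puromycin 10 μM positive, DMSO 0.5% negative; run in parallel with 48 h PbLuc assay at 37 °C, 5% CO2; viability by CellTiter-Glo luminescence, normalized to controls.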

Row | SMILES | cytotoxicity at 10 µM [%]
1 | CC(O)CN1CCN(C(=O)c2cc3ccccc3c(=O)[nH]2)CC1 (configuration not stated) | -2.64
2 | Cn1cc(-c2cnc(-c3ccnn3C)nc2)cc1C(=O)N1CCCC1 | 4.55
3 | Cc1nccc([C@H]2C[C@@H]3CCN(C(=O)c4c(C)noc4C)C[C@H]3O2)n1 | -83.3
4 | CC(C)[C@H]1COC(=O)N1Cc1noc(-c2ccccc2)n1 | 5.01
5 | CN(CCc1cn[nH]c1)Cc1nc(Cc2cccc(F)c2)no1 | -1.53
6 | CC(C)[C@@H]1CN(Cc2ccccc2C#N)C[C@H]1NC(=O)N(C)C | -12.3
7 | O=C1CCC2(CCN(CCSc3ccccc3)CC2)CN1CCCO | 2.09
8 | O=C(CC1=CSC2=NCCCN12)N1CCCCCC1c1ccco1 (configuration not stated) | 10
9 | O=C(N[C@@H]1CCNC[C@H]1O)c1cc(F)cc(Cl)c1 | -3.12
10 | CCc1cnc(N)nc1N1CCCC2(CCOCC2)C1 | -135
11 | CC(c1ccc2c(c1)OCCO2)N(C)C(=O)c1ccnnc1 (configuration not stated) | 0.94
12 | CCNc1ncc(C(=O)NCCc2ccc(C)c(C)c2)cn1 | -5.1
13 | Cc1ccc([C@@H]2CN(C(=O)c3ccoc3C)C[C@H]2NC(=O)C2CC2)cc1 | 4.22
14 | CCC(C(=O)NC1CCCCC1)n1ccc2ncccc2c1=O (configuration not stated) | 2.17
15 | COCc1ccc(C(=O)N2CCC(Oc3ccccc3OC)CC2)s1 | 5.79
16 | COCCC(=O)N1CCCC(CCC(=O)NCc2ccccc2F)C1 (configuration not stated) | 11
17 | COc1ccc2[nH]c(=O)c(CN(C)C(C)c3ccccn3)cc2c1 (configuration not stated) | 2.76
18 | c1nc(CCNc2nc(C3CC3)nc3c2CCNCC3)c[nH]1 | -130
19 | CCn1ncnc1C(C)NC(=O)C1CCN(Cc2ccco2)CC1 (configuration not stated) | -133

Row | SMILES | cytotoxicity at 10 µM [%]
20 | CCc1nc(N2CCN(c3ncccn3)CC2)c2cnn(C)c2n1 | -1.04
21 | COc1ccc(OC2CCN(C(=O)CCc3n[nH]c(C)n3)CC2)cc1 | 4.66
22 | CCc1nc2ccccc2n1C(CC)C(=O)N(C)CCc1noc(C)n1 (configuration not stated) | 3.02
23 | COc1ccc(Oc2nccc3occc23)cc1CN1CCCC1 | -24.6
24 | Cc1noc(C)c1CN(C)C(=O)c1n[nH]c(N)c1-c1ccccc1 | -7.46
25 | Cn1ncc2c(N3CCC3)nc(-c3ccncc3)nc21 | 11.8
26 | O=C(c1ccc(CNC2CCSC2)cc1)N1CCCC1 (configuration not stated) | -4.05
27 | CN(C)c1ccc(CC(=O)N[C@@H]2CCNC[C@H]2O)cc1 | -7.82
28 | CNc1ccc(CC2CCCN(C(=O)c3cncnc3C)C2)nn1 (configuration not stated) | 5.99
29 | CCNc1cc2c(nn1)CCN(C(=O)c1cccc3c1OCO3)C2 | -9.88
30 | Cc1cnn(CCC(=O)N2CCCC(c3noc(C)n3)C2)c1 (configuration not stated) | -3.98
31 | CN(Cc1ccco1)C(=O)CN1CCCC1Cn1cncn1 (configuration not stated) | -24.1
32 | CCCNC(=O)NC(=O)CN1C=Nc2ccccc2S1(=O)=O | -3.12
33 | O=C(CCn1cncn1)NC1CCc2nccn2C1 (configuration not stated) | -4.39
34 | COc1cc(CNCCc2cnn(C)c2)cc2c1OCO2 | -9.3
35 | CC(C)(C)c1cc(NC(=O)CN2CCn3c(nnc3C3CC3)C2)on1 | -4.1
36 | OC(COCc1ccc(Cl)cc1)CN1CC(n2cccn2)C1 (configuration not stated) | -6.25
37 | CNS(=O)(=O)c1cccc(CNC(=O)c2cc(C)no2)c1 | -10.3
38 | Cc1ccc(C(=O)NC2CCN(C(=O)NCc3ccccn3)CC2)o1 | -12.2

Row | SMILES | cytotoxicity at 10 µM [%]
39 | Cc1cnn(CC2CCCN2C(=O)c2n[nH]c(=O)c3ccccc23)c1 (configuration not stated) | -21.9
40 | CCn1c(C)nnc1CN(C)C1CCN(CC2CCC2)C1 (configuration not stated) | -11.5
41 | Cc1nc(C)n(CC2CCCN(CCC(=O)NC3CCCCC3)C2)n1 (configuration not stated) | -3.39
42 | O=C(c1sccc1C1CC1)N1CCCN(Cc2cscn2)CC1 | -14.7
43 | CCc1nc(CN2CCOC(CN(C)c3cccnn3)C2)cs1 (configuration not stated) | 5.35
44 | O=C(c1cccc2ncccc12)N1CCCN(c2cccnn2)CC1 | -2.08
45 | O=C(c1cccnc1O)N1CCCN(c2cccnn2)CC1 | 6.82
46 | CN(Cc1nnc(C2CC2)o1)CC1CCCN1c1cccnn1 (configuration not stated) | -6.54
47 | COc1ccc(CCN2CCC(N3CCN(C)C3=O)CC2)cc1 | -6.64
48 | O=C(NCCCn1ccnc1)N1CCCC1c1cccs1 (configuration not stated) | -8.31
49 | CCn1ccnc1CN1CCN(CC(=O)NC(=O)NC2CC2)CC1 | -3.3
50 | CN1C(=O)C2(CCN(Cc3cccnc3)CC2)c2cccc(F)c21 | 6.77
51 | Cc1cncc(C(=O)N2CCC3(CC2)NC(=O)CC3c2ccccc2)c1 (configuration not stated) | -78.1
52 | COc1cc(CNC(C)Cn2cccn2)cc(Cl)c1OC (configuration not stated) | -1.14
53 | O=C(O)CN1CCC(F)(F)C2(CCN(c3ccccn3)C2)C1 (configuration not stated) | 1.78
54 | Cn1cc2c(n1)C(CNCC1CCOCC1)OCC2 (configuration not stated) | 6.86
55 | CS(=O)(=O)NCc1cn2c(n1)CN(Cc1ccoc1)CC2 | 7.92
56 | CN(C)CCN1C(=O)CCCC12CCCN(Cc1cccs1)C2 (configuration not stated) | 0.199
57 | O[C@@H]1CC(CNCc2cccc(Cl)c2)(COc2cnccn2)C[C@@H]1O (some centres not stated) | -3.58

— ChEMBL document CHEMBL4513216, “Probing the Open Global Health Chemical Diversity Library for Multistage-Active Starting Points for Next-Generation Antimalarials” (ACS Infect Dis, 2020)
